Measurements from ChEMBL document CHEMBL1147690, “A cassette-dosing approach for improvement of oral bioavailability of dual TACE/MMP inhibitors” (Bioorg Med Chem Lett, 2006).

Tests used:
[1] = target: T1, Disintegrin and metalloproteinase domain-containing protein 17 (Homo sapiens, UniProt P78536); assay: Binding affinity to recombinant TACE
[2] = target: T1, Disintegrin and metalloproteinase domain-containing protein 17; assay: Inhibition of LPS/interferon gamma-stimulated TNFalpha release from HPBMC; format: functional
Collagenase 3 = Collagenase 3 (Homo sapiens, UniProt P45452); assay: Binding affinity to recombinant MMP13
Interstitial collagenase = target: T2, Interstitial collagenase (Homo sapiens, UniProt P03956); assay: Binding affinity to recombinant MMP1
T2 sequence (P03956 whole entry): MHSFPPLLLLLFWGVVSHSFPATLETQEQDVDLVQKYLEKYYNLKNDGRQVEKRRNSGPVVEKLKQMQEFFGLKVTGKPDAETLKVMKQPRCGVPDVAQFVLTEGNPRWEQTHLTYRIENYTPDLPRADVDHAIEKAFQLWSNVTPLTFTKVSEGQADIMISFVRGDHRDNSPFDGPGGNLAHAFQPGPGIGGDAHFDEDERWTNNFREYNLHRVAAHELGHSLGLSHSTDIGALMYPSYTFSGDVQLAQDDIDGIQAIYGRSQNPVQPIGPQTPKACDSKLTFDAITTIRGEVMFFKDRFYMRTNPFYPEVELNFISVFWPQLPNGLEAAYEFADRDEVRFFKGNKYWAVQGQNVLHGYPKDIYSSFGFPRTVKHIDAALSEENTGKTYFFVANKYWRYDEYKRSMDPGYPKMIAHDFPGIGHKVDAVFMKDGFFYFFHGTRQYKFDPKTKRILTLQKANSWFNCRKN

Stromelysin-1 = Stromelysin-1 (Homo sapiens, UniProt P08254); assay: Binding affinity to recombinant MMP3
Outline: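 Recombinant enzyme activity measured by a fluorimetric assay.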

[3] = Clearance in rat at 1 mg/kg, iv and 3 mg/kg, po; format: ADME, organism-based; details: in vivo
Outline: (§1)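 Conscious, permanently cannulated rats (n = 4) were dosed with a five-compound cassette or a single compound. Dosing was 1 mg/kg iv into the femoral vein (30% N-methyl-2-pyrrolidone in PEG 200) and 3 mg/kg po by gavage (3% ethanol in corn oil), in the same animals with a 48 h washout. Femoral-artery plasma was sampled for 24 h (iv) or 7 h (po), acetonitrile-precipitated and analysed by HPLC/MS.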

[4] = Volume of distribution in rat at 1 mg/kg, iv and 3 mg/kg, po; format: ADME, organism-based; details: in vivo, read-out: Vdss; outline: as §1
Rattus norvegicus = assay: Cmax in rat at 3 mg/kg, po normalized to 1 mg/kg; format: ADME, organism-based; design: dose 3 mg/kg, route oral; details: in vivo; outline: as §1
[5] = Oral bioavailability in rat at 1 mg/kg, iv and 3 mg/kg, po; format: ADME, organism-based; details: in vivo; outline: as §1

Sequence of Stromelysin-1 (P08254 whole entry): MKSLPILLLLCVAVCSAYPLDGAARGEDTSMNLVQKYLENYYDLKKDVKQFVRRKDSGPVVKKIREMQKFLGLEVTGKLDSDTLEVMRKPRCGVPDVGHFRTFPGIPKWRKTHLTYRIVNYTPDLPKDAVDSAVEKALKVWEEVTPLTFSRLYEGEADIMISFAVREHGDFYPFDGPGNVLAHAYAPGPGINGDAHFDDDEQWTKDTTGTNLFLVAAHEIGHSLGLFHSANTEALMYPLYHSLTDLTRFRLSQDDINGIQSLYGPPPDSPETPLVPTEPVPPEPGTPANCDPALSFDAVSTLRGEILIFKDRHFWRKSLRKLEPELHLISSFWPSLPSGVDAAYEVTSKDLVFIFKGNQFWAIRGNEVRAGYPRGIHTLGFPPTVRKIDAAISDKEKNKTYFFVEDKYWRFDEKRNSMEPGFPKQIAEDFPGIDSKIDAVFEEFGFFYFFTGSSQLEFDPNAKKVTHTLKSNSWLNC
T1 sequence (P78536 whole entry, the tested form may be a part): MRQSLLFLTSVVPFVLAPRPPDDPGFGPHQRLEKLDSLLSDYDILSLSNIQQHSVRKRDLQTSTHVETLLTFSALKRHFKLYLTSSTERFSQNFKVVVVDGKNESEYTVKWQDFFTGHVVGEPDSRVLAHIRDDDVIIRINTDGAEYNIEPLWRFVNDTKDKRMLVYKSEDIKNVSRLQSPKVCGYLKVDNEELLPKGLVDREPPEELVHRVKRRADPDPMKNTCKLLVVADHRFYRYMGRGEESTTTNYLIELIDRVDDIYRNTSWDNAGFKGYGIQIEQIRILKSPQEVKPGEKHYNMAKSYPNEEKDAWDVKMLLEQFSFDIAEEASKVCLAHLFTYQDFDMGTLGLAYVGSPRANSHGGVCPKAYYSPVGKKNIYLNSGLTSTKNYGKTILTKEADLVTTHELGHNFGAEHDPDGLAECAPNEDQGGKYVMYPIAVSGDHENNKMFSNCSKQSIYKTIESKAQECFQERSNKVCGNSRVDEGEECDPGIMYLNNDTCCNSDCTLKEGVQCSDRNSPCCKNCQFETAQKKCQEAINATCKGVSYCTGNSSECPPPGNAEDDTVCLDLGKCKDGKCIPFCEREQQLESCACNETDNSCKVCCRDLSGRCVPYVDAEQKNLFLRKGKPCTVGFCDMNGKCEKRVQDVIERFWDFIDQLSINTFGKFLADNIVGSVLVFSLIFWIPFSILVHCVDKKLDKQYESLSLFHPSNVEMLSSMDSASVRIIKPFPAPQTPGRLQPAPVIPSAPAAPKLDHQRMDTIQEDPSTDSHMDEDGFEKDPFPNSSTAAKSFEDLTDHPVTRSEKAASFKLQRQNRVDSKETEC

| Ki (Collagenase 3) [nM] | Ki (Interstitial collagenase) [nM] | clearance [3] [mL/min/kg] | Vd [4] [L/kg] | Cmax (Rattus norvegicus) [nM] | bioavailability [5] [%] | Structure (SMILES) | Ki [1] [nM] | IC50 [2] [nM] | Ki (Stromelysin-1) [nM] |
| --- | --- | --- | --- | --- | --- | --- | --- | --- | --- |
| – | – | – | – | – | – | CN1C(=O)N(C[C@H](C(=O)NO)[C@@H](CC2CCCC2)C(=O)N2CCCCC2)C(=O)C1(C)C | 230 | > 10000 | – |
| 55 | 213 | – | – | – | – | COc1ccc([C@@H](C(=O)N2CCCCC2)[C@H](CO)C(=O)NO)cc1 | 66 | > 10000 | 300 |
| 7 | 25 | – | – | – | – | CC[C@H](C(=O)NO)[C@H](C(=O)N1CCCC[C@H]1C(=O)NC)c1ccc(OC)cc1 | 8 | 836 | 11 |
| 10 | 23 | 23.2 | 1.06 | 38.1 | 8.4 | CNC(=O)[C@@H]1CCCCN1C(=O)[C@H](c1ccc(OC)cc1)[C@H](CO)C(=O)NO | 8 | > 10000 | – |
| 0.5 | 1 | 10 | 0.34 | 42.7 | 3.2 | CNC(=O)[C@@H](NC(=O)C(c1ccc(OC)cc1)C(CO)C(=O)NO)C(C)(C)C (single isomer, unassigned) | – | 48 | – |

| Structure (SMILES) | Ki (Collagenase 3) [nM] | Ki (Interstitial collagenase) [nM] | clearance [3] [mL/min/kg] | Vd [4] [L/kg] | Cmax (Rattus norvegicus) [nM] | bioavailability [5] [%] | Ki [1] [nM] | IC50 [2] [nM] | Ki (Stromelysin-1) [nM] |
| --- | --- | --- | --- | --- | --- | --- | --- | --- | --- |
| CNC(=O)[C@@H](NC(=O)[C@H](c1ccc(OC)cc1)[C@H](CN1C(=O)N(C)C(C)(C)C1=O)C(=O)NO)C(C)(C)C | 3 | 0.7 | – | – | – | – | 57 | 484 | 12 |
| CC[C@H](C(=O)NO)[C@H](C(=O)N1CCCC[C@H]1C(=O)NC)c1ccc(Cl)cc1 | 2 | 0.7 | 28.1 | 16.7 | 388.6 | 47.1 | 5 | 316 | – |
| COc1ccc([C@@H](C(=O)N2CCCCC2)[C@H](CN2C(=O)N(C)C(C)(C)C2=O)C(=O)NO)cc1 | 19 | 83 | – | – | – | – | 321 | > 10000 | 187 |
